Only a selection was taken, and hits are over-represented in it overall.
GASC1 inh = inhibitors of GASC-1 (KDM4C) histone demethylase, primary screen, biochemical, single concentration HTS; AID 720574, 2013; Lysine-specific demethylase 4C (Homo sapiens), Q9H3R0; GST-KDM4C 2-372, H3K9me3 peptide, LANCE TR-FRET; inhibition, % at 12.5 µM; actives 0.15% (n = 96,000);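 active means mean replicate inhibition above about 25%, with at least 55% of replicates also reaching it, limit read from the data, passing the limit was not always enough; inconclusive means only one of those two conditions met; inactive means neither condition met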
Target sequence (Q9H3R0 2-372 limits assumed): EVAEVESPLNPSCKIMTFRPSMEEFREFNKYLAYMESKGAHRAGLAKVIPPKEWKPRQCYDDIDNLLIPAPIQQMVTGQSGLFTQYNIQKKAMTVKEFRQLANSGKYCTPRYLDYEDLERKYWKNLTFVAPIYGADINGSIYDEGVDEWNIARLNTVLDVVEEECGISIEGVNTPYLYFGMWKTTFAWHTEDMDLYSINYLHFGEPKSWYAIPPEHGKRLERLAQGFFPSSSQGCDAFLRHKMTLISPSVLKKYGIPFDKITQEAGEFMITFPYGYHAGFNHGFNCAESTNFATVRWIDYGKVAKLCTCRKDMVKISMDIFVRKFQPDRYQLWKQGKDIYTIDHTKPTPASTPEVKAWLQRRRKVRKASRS
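Test system – GST-tagged GASC-1 (JMJD2C) catalytic fragment, aa 2-372 · Medium – HEPES buffer, pH 7.5, plus ascorbate · Reagent – H3K9me3 peptide with Fe(II)/2OG · Compound – one test concentration per compound · Timing – 30 min reaction, 60 min detection, RT · Technique – TR-FRET with Eu antibody and ULight streptavidin, EDTA stop · Read-out basis – inhibition from TR-FRET ratio decrease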
IDH1 R132H inh = inhibitors of IDH1 R132H reductase, primary screen, biochemical, plate reader, single point; Isocitrate dehydrogenase [NADP] cytoplasmic (Homo sapiens), O75874; diaphorase/resazurin fluorescence, 60 min; inhibition, % at 10 µM; actives 0.18% (n = 70,000); AID 624101, 2012; in the data active means inhibition above about 34%; inconclusive means no clear call, values can overlap the other calls; inactive means below about 11%;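 further: 0% = DMSO and 100% = no enzyme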
Target sequence (O75874 whole entry R132H): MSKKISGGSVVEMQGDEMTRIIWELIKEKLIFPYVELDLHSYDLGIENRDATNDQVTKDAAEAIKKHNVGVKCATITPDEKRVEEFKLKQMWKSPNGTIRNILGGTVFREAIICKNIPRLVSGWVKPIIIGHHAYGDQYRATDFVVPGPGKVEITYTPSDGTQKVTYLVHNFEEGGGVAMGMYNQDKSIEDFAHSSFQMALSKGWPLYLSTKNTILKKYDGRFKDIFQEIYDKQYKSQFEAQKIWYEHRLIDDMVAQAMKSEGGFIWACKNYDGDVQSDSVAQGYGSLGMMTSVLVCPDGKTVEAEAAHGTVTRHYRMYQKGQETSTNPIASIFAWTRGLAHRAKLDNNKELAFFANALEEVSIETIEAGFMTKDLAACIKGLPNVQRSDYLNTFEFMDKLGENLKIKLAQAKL
T cruzi growth-1 = T. cruzi intracellular proliferation inhibitors, primary screen, cell-based, beta-gal Tulahuen parasites, NIH3T3 host, luminescence; actives 5.9% (n = 77,000); T. cruzi beta-gal in NIH3T3, GalScreen luminescence, 90 h; inhibition, % at 8.34 µM;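 active means mean inhibition above about 93%, with at least 55% of replicates each passing it, limit read from the data, passing the limit was not always enough; inconclusive means only one of those two conditions holds; inactive means neither condition holds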
T cruzi growth-2 = T. cruzi intracellular proliferation inhibitors, confirmation, cell-based, NIH3T3 host, beta-gal parasite, luminescence, cherry-pick. shares compounds with T cruzi growth-1. T. cruzi beta-gal in NIH3T3, GalScreen luminescence, 90 h. inhibition, % at 8.35 µM. actives 72% (n = 5,600);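 active means mean replicate inhibition above about 95% and at least 55% of replicates individually reaching it, limit read from the data; inconclusive means only one of the two criteria is met; inactive means neither criterion is met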
T cruzi growth-3 = inhibitors of intracellular T. cruzi replication, confirmation, NIH3T3 host cells, beta-gal parasites, cherry-pick, set 2 | inhibition, % at 2.09 µM | shares compounds with T cruzi growth-1 | T. cruzi beta-gal in NIH3T3, GalScreen luminescence, 90 h | actives 21% (n = 5,600);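 active means mean inhibition above about 95%, with at least 55% of replicates also reaching it, limit read from the data; inconclusive means meets just one of the two conditions; inactive means meets neither condition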;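 further: plate controls were neutral control median for no effect and positive control median for full effect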
NIH3T3 tox = cytotoxicity in mouse NIH/3T3 fibroblasts, confirmation, cytotoxicity control for T. cruzi proliferation inhibitor project, cell-based, cherry-pick, single point. shares compounds with T cruzi growth-1. NIH/3T3 viability, CellTiter-Glo ATP luminescence, 90 h. cytotoxicity (signal decrease), % at 8.35 µM. actives 14% (n = 5,600). AID 651742, 2012;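 active means mean signal decrease across replicates above about 35% based on untreated-well scatter, with enough replicates individually passing, limit read from the data; inconclusive means no rule stated though some were filed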;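 further: 0% = median of neutral control wells and 100% = median of positive control wells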
NIH3T3 tox 2 = NIH/3T3 fibroblast cytotoxicity, confirmation, cytotoxicity control, cell-based, cherry-pick, single point, set 2 | AID 651744, 2012 | NIH/3T3 viability, CellTiter-Glo ATP luminescence, 90 h | inhibition, % at 24.9 µM | shares compounds with T cruzi growth-1 | actives 56% (n = 5,600);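 active means mean loss of cell viability signal at or above a set limit, and enough replicates individually reaching it; inconclusive means meets only the mean limit or only the replicate share; inactive means meets neither condition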;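 further: 0% = median of neutral control wells and 100% = median of positive control wells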
An asterisk follows results filed as active; ? = inconclusive; · = no result shown.

SMILES | GASC1 inh | IDH1 R132H inh | T cruzi growth-1 | T cruzi growth-2 | T cruzi growth-3 | NIH3T3 tox | NIH3T3 tox 2
C[C@@H]1CN([C@H](C)CO)C(=O)c2cccc(NC(=O)c3ccc(-c4nccs4)cc3)c2O[C@H]1CN(C)C(=O)Nc1ccc(C(F)(F)F)cc1 | ? | · | 115* | 100* | 72 | 28 | 72*
O=C([C@@H]1[C@@H](CO)[C@@H]2Cn3c(ccc(/C=C/c4ccccc4)c3=O)[C@H]1N2)N1CCCCC1 | -1 | · | 6 | · | · | · | ·
COc1ccc(N2C(=O)CC(SCC(=O)Nc3ccc(F)cc3)C2=O)cc1 (configuration not stated) | · | -1 | · | · | · | · | ·
Cc1ccc(S(=O)(=O)Nc2ccc3c(c2)C(=O)N([C@@H](C)CO)C[C@@H](C)[C@@H](CN(C)S(=O)(=O)c2ccc(C)cc2)OCCCC[C@H](C)O3)cc1 | 0 | · | 99* | 110* | 84 | -21 | 27*
C[C@H]1CN([C@@H](C)CO)C(=O)c2c(c3ccccc3n2C)-c2ccccc2CO[C@@H]1CN(C)S(=O)(=O)c1ccc(Cl)cc1 | -1 | · | 58 | · | · | · | ·
O=C(CC(C(=O)O)N1CCCCC1)Nc1cccc([N+](=O)[O-])c1 (configuration not stated) | · | 0 | · | · | · | · | ·
O=C(C[C@H]1CC[C@H]2[C@@H](COC[C@H](O)CN2C(=O)Nc2ccc(F)cc2)O1)NCCc1ccncc1 | -1 | · | 49 | · | · | · | ·
C[C@H](CO)N1C[C@H](C)[C@@H](CN(C)S(=O)(=O)c2ccccc2)OCCCC[C@H](C)Oc2ccc(NC(=O)Nc3ccccc3)cc2C1=O | 0 | 0 | 59 | · | · | · | ·
COC(/C=C/C(OC(C)=O)C(C)OC(C)=O)C(O)C1CC=CC(=O)O1 (configuration not stated) | · | -1 | · | · | · | · | ·
COC(=O)c1c(NC(=S)Nc2cc3oc4ccccc4c3cc2OC)sc2c1CCC2 | · | 0 | · | · | · | · | ·
O=C(C[C@H]1CC[C@H]2[C@@H](COC[C@@H](O)CN2Cc2ccc3c(c2)OCO3)O1)Nc1ccccc1 | 1 | · | 71 | · | · | · | ·
Cc1ccc(-c2ccc3c(c2)O[C@@H](CN(C)C(=O)Nc2ccc(F)cc2)[C@H](C)CN([C@H](C)CO)S3(=O)=O)cc1 | 0 | -1 | 64 | · | · | · | ·
CC1(C)CC(=O)C2=C(C1)N(c1ccccc1)C(=O)C2(NC(=O)c1cccnc1)C(F)(F)F (configuration not stated) | · | 0 | · | · | · | · | ·
CCC(=O)N1CCCCN2[C@@H](CO)[C@H](c3ccc(-c4cccc(C(=O)N(C)C)c4)cc3)[C@@H]2C1 | 0 | · | 100* | 96* | 84 | 4 | 21
O=C(C1CCCC1)N1CCCCN2[C@H](C1)[C@H](c1ccc(-c3cccc(F)c3)cc1)[C@@H]2CO | · | · | 88 | · | · | · | ·
COc1ccc(S(=O)(=O)N(C)CC(=O)Nc2cccc(F)c2)cc1Cl | · | 0 | · | · | · | · | ·
COCC#Cc1ccc2c(c1)O[C@@H](CN(C)Cc1ccncc1)[C@H](C)CN([C@H](C)CO)S2(=O)=O | 6 | -3 | 109* | 100* | 91 | 11 | 63*
CCn1ncc(CN(C)C(=O)c2cc(-c3cccnc3)nc3ccc(Cl)cc23)c1C | · | 1 | · | · | · | · | ·
O=c1cc(-c2ccc(O)cc2)oc2cc(O[C@@H]3O[C@H](CO)[C@@H](O)[C@H](O)[C@H]3O[C@H]3OC[C@](O)(CO)[C@H]3O)ccc12 | · | 0 | · | · | · | · | ·
C[C@@H]1CCCCO[C@@H](CN(C)C(=O)C2CCCCC2)[C@@H](C)CN([C@@H](C)CO)C(=O)c2cc(NC(=O)Nc3ccc(F)cc3)ccc2O1 | 0 | · | 76 | · | · | · | ·
C[C@@H]1CN([C@@H](C)CO)C(=O)c2c(c3ccccc3n2C)-c2ccccc2CO[C@H]1CN(C)S(C)(=O)=O | 0 | · | 21 | · | · | · | ·
Cc1cc(C)cc(NC(=O)CSc2nnc(N)s2)c1 | · | 0 | · | · | · | · | ·
C[C@@H]1CN([C@H](C)CO)C(=O)Cc2cc(NC(=O)Nc3ccccc3)ccc2O[C@@H]1CN(C)Cc1ccc(Cl)c(Cl)c1 | -1 | · | 102* | 108* | 41 | 6 | 104*
Cc1cccc(NC(=O)C(=O)NCCCO)c1 | · | 2 | · | · | · | · | ·
O=C(CSc1n[nH]c(-c2ccccc2)n1)Nc1cccc(C(F)(F)F)c1 | · | 0 | · | · | · | · | ·
SMILES | GASC1 inh | IDH1 R132H inh | T cruzi growth-1 | T cruzi growth-2 | T cruzi growth-3 | NIH3T3 tox | NIH3T3 tox 2
O=C(C[C@H]1C[C@H]2c3cc(NC(=O)NC4CCCC4)ccc3O[C@H]2[C@@H](CO)O1)NCc1ccc(Cl)cc1 | -1 | 1 | 105* | 2 | -7 | 6 | -1
COc1ccc(N(CC(=O)Nc2cc(C)ccc2C)S(C)(=O)=O)cc1OC | · | 0 | · | · | · | · | ·
Cc1ccc(S(=O)(=O)N(C)C[C@@H]2Oc3cc(-c4cccc(F)c4)ccc3S(=O)(=O)N([C@@H](C)CO)C[C@H]2C)cc1 | -4 | -3 | 124* | 102* | 107* | 48* | 55*
C[C@@H]1CN([C@H](C)CO)S(=O)(=O)c2ccc(-c3ccc(C#N)cc3)cc2O[C@@H]1CN(C)C(=O)Nc1cc(F)ccc1F | 1 | 0 | 115* | 92 | -7 | -3 | 77*
C[C@@H]1CN([C@H](C)CO)C(=O)c2cc(NC(=O)C3CCCCC3)ccc2O[C@@H](C)CCCCO[C@H]1CN(C)Cc1ccc(C(=O)O)cc1 | 0 | 2 | -14 | · | · | · | ·
N#C[C@@H]1[C@H](c2ccc(C#CC3CCCCC3)cc2)[C@@H](CO)N1C(=O)Cc1ccccn1 | 0 | · | 99* | 96* | 103* | 2 | 99*
CC1OC(OC2C(O[C@H]3OC[C@](O)(CO)[C@H]3O)COC(O[C@@H]3[C@@H](O)[C@@H](O)[C@H](OC4C(OC(=O)[C@]56CCC(C)(C)CC5C5=CCC7[C@@]8(C)C[C@H](O)[C@H](OC9OC(CO)C(O)C(O)C9O)[C@@](C)(CO)C8[C@H](O)C[C@@]7(C)[C@]5(C)CC6)OCC(O)C4O)O[C@H]3C)C2O)C(O)C(O)C1O (some centres not stated) | · | 0 | · | · | · | · | ·
O=C(Nc1ccc(F)cc1)N1CCCCN2[C@H](CO)[C@@H](c3ccc(C#Cc4ccccc4)cc3)[C@H]2C1 | -1 | · | 82 | · | · | · | ·
COc1ccc(OC)c(C2C(C(=O)c3cccs3)C(=O)C(=O)N2Cc2cccnc2)c1 (configuration not stated) | · | 0 | · | · | · | · | ·
O=C(c1cccc(F)c1)N1CCCCN2[C@@H](CO)[C@H](c3ccc(-c4ccc(F)cc4)cc3)[C@@H]2C1 | · | · | 105* | 103* | 35 | 33 | 106*
C[C@@H]1CN([C@H](C)CO)S(=O)(=O)c2ccc(C#Cc3ccccc3F)cc2O[C@@H]1CN(C)C(=O)Cc1ccncc1 | -2 | 1 | · | · | · | · | ·
COc1cccc(C(=O)c2oc3ccccc3c2NC(=O)COc2ccccc2)c1 | · | -1 | · | · | · | · | ·
CC(C)[C@@H]1CC[C@@]2(C)[C@H](O)CC[C@@](C)(O)[C@@H]2[C@@H]1OC(=O)/C=C/c1ccccc1 | · | 0 | · | · | · | · | ·
C[C@@H]1CN([C@@H](C)CO)S(=O)(=O)c2ccc(-c3ccncc3)cc2O[C@H]1CN(C)C(=O)Nc1ccc(F)cc1 | -3 | · | 102* | 101* | 86 | -11 | 64*
N#C[C@H]1[C@@H](c2ccccc2)[C@@H](CO)N1C(=O)Cc1ccccc1 | -1 | 0 | 102* | 1 | 6 | -12 | -12
C[C@@H]1CN([C@@H](C)CO)C(=O)c2cc(-c3ccncc3)cnc2O[C@H]1CN(C)Cc1ccc(Oc2ccccc2)cc1 | 2 | 0 | 94* | 102* | 69 | 41* | 104*
